Laboratory results published in ChEMBL document CHEMBL1132183 (J Med Chem, 1999).

What was measured:
[1] = target: T1, Adrenergic receptor alpha-2 (Rattus norvegicus, UniProt P22086+P19328+P22909); assay: Displacement of [3H]rauwolscine from rat brain Alpha-2 adrenergic receptor
T1 sequence (P22086 whole entry): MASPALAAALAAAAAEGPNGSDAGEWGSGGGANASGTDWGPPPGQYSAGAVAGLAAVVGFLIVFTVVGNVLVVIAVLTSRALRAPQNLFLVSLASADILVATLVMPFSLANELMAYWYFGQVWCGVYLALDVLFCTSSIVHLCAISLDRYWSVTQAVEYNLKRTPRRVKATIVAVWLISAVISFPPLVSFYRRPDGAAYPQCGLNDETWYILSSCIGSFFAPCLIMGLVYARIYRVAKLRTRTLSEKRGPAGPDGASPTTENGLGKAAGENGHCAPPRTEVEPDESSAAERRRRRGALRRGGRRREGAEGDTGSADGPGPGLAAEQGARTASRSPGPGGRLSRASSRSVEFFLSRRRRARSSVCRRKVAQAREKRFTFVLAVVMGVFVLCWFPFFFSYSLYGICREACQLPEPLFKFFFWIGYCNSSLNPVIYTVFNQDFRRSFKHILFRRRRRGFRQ
T1 sequence (P19328 whole entry): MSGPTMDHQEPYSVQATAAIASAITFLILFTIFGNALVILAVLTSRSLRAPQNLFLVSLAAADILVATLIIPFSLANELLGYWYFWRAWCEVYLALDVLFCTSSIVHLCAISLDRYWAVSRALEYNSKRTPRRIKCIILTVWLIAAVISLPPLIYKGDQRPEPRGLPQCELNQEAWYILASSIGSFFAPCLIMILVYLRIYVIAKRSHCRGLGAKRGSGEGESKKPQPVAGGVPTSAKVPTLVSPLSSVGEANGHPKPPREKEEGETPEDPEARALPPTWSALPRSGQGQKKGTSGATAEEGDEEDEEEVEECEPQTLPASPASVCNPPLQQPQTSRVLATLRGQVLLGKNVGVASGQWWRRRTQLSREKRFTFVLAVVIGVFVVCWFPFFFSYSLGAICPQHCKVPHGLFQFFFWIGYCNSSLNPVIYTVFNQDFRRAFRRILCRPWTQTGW
T1 sequence (P22909 whole entry): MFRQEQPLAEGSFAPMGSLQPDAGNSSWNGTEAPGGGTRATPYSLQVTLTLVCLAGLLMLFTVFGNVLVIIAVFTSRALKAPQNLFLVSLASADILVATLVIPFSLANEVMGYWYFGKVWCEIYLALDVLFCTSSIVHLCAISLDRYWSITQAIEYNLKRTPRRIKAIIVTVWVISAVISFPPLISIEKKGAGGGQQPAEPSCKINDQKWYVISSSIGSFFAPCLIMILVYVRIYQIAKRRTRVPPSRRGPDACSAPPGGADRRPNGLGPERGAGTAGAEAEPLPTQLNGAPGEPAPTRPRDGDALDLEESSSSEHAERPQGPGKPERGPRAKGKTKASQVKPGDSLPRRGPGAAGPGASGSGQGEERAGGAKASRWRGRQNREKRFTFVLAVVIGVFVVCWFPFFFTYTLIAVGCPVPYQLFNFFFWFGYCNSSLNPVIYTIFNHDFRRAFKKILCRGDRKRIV
Method in brief: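 Rat cerebral cortex membranes (male Sprague–Dawley) were washed in Tris-HCl pH 7.4 and resuspended with 10 μM pargiline and 0.1% ascorbic acid. They were incubated 30 min at 25 °C with 0.5–1.5 nM [3H]rauwolscine. Nonspecific binding was taken with 10 μM phentolamine. Filtration and scintillation counting followed, and Ki was obtained by Cheng–Prusoff.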

[2] = target: T2, Alpha-1B adrenergic receptor (Homo sapiens, UniProt P35368); assay: Displacement of [3H]prazosin from human cloned Alpha-1B adrenergic receptor
T2 sequence (P35368 whole entry): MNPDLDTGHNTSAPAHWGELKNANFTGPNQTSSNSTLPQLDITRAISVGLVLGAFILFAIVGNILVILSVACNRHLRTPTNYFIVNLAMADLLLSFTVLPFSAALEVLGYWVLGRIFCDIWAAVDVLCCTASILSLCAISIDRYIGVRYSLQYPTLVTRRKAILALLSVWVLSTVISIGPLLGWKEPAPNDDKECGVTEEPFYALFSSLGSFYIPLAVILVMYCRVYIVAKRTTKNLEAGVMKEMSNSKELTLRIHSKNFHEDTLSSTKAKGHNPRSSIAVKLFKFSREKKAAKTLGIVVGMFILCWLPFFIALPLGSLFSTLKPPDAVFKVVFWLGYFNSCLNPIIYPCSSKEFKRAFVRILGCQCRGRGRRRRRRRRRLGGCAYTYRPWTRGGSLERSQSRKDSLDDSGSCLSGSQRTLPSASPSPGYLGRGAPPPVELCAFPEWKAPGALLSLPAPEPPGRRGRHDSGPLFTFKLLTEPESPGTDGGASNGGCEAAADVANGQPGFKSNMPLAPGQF
Method in brief: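 CHO cells stably transfected with each human α1 subtype; 30 μg membrane protein in 50 mM Tris-HCl pH 7.4 with 0.1–0.4 nM [3H]prazosin, 30 min at 25 °C. Competitors 1 pM–10 μM. Nonspecific binding defined with 10 μM phentolamine. Filtration, scintillation counting. Ki by Cheng–Prusoff; 2–3 experiments in triplicate.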

[3] = target: T3, 5-hydroxytryptamine receptor 1A (Homo sapiens) (UniProt P08908); assay: Agonist efficacy on 5-hydroxytryptamine 1A receptor subtype; assay type: functional
T3 sequence (whole entry): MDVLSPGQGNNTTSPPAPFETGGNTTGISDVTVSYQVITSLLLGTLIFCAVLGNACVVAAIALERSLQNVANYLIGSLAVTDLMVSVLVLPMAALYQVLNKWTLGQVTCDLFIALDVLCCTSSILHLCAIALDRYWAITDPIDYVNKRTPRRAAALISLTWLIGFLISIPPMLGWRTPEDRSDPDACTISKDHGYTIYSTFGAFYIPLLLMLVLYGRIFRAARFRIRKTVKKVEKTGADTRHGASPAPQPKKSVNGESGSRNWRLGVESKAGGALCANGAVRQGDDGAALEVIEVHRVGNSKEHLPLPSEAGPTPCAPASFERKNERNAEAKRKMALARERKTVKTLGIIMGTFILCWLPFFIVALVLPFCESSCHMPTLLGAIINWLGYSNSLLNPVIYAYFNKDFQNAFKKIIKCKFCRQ
Method in brief: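 [35S]GTPγS binding in membranes of HeLa cells stably expressing human 5-HT1A, in 20 mM HEPES, 3 mM MgSO4, 120 mM NaCl pH 7.4. Preincubation 20 min at 30 °C with 30 μM GDP and drug (0.1 nM–100 μM), then 150–250 pM [35S]GTPγS for 30 min at 30 °C. Stimulation above basal was scaled to the 5-HT maximum (100%). Emax and pD2 came from curve fits; triplicate, 2–3 sessions.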

O[C@H]1[C@@H](NC[C@H]2COc3ccccc3O2)CC[C@@H]1Oc1ccccc1
Log Ki [1]: -6.23
Ki [2]: 1820 nM
Max [3]: 82%

O[C@H]1[C@@H](NC[C@@H]2COc3ccccc3O2)CC[C@@H]1Oc1ccccc1
Log Ki [1]: -6.21
Ki [2]: > 1000 nM
Max [3]: 96%

O[C@@H]1[C@H](NC[C@H]2COc3ccccc3O2)CC[C@H]1Oc1ccccc1
Log Ki [1]: -6.05
Max [3]: 100%

O[C@@H]1[C@H](NC[C@@H]2COc3ccccc3O2)CC[C@H]1Oc1ccccc1
Log Ki [1]: -6.27
Ki [2]: 93.3 nM
Max [3]: 23%
